# T cruzi growth-1 – T. cruzi proliferation inhibition. T. cruzi beta-gal in NIH3T3, GalScreen luminescence, 90 h. inhibition, % at 8.34 µM. actives 5.9% (n = 77,000). AID 624255;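 active = mean inhibition above about 93%, with at least 55% of replicates each passing it, limit read from the data, passing the limit was not always enough; inconclusive = only one of those two conditions holds; inactive = neither condition holds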
# KDM4C inh – KDM4C (human) demethylase inhibition. GST-KDM4C 2-372, H3K9me3 peptide, LANCE TR-FRET. AID 720574. actives 0.15% (n = 96,000). Q9H3R0. inhibition, % at 12.5 µM;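 active = mean replicate inhibition above about 25%, with at least 55% of replicates also reaching it, limit read from the data, passing the limit was not always enough; inconclusive = only one of those two conditions met; inactive = neither condition met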
#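 Material: GST-tagged GASC-1 (JMJD2C) catalytic fragment, aa 2-372. Input: enzyme final amount 10 nM. Medium: HEPES buffer, pH 7.5, plus ascorbate. Reagent: H3K9me3 peptide substrate, Fe(II), 2-oxoglutarate. Doses: single dose. Times: reaction 30 min RT, detection step 1 h RT. Measured by: LANCE TR-FRET. Evaluation: Fall in 671/618 emission ratio as inhibition.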
# IDH1 R132H inh – inhibitors of human IDH1 R132H. actives 0.18% (n = 70,000). IDH1 R132H reductase, diaphorase/resazurin fluorescence, 60 min. O75874. inhibition, % at 10 µM; in the data active = inhibition above about 34%; inconclusive = no clear call, values can overlap the other calls; inactive = below about 11%;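 note: 0% = DMSO and 100% = no enzyme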
# Target sequence (O75874 whole entry R132H): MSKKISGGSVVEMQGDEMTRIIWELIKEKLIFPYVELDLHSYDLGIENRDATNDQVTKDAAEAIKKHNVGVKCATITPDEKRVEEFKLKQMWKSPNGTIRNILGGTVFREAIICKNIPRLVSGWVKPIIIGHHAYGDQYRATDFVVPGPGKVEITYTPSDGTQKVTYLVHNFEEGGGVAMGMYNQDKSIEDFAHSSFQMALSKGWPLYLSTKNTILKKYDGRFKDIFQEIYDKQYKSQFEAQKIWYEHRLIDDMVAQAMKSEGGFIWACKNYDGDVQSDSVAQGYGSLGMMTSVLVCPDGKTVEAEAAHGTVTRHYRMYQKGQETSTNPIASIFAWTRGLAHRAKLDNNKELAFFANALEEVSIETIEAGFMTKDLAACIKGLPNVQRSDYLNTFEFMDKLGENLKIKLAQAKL
# T cruzi growth-2 – inhibitors of T. cruzi proliferation. shares compounds with T cruzi growth-1. T. cruzi beta-gal in NIH3T3, GalScreen luminescence, 90 h. inhibition, % at 8.35 µM. actives 72% (n = 5,600). AID 651739;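 active = mean replicate inhibition above about 95% and at least 55% of replicates individually reaching it, limit read from the data; inconclusive = only one of the two criteria is met; inactive = neither criterion is met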
# T cruzi growth-3 – blocks T. cruzi growth in NIH3T3 host cells; actives 21% (n = 5,600); AID 651740; T. cruzi beta-gal in NIH3T3, GalScreen luminescence, 90 h; shares compounds with T cruzi growth-1; inhibition, % at 2.09 µM;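 active = mean inhibition above about 95%, with at least 55% of replicates also reaching it, limit read from the data; inconclusive = meets just one of the two conditions; inactive = meets neither condition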;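 note: plate controls were neutral control median for no effect and positive control median for full effect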
# NIH3T3 tox – kills mouse NIH/3T3 fibroblasts; NIH/3T3 viability, CellTiter-Glo ATP luminescence, 90 h; actives 14% (n = 5,600); AID 651742; cytotoxicity (signal decrease), % at 8.35 µM; shares compounds with T cruzi growth-1;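 active = mean signal decrease across replicates above about 35% based on untreated-well scatter, with enough replicates individually passing, limit read from the data; inconclusive = no rule stated though some were filed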;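 note: 0% = median of neutral control wells and 100% = median of positive control wells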
# NIH3T3 tox 2 – cytotoxicity in mouse NIH/3T3 fibroblasts; inhibition, % at 24.9 µM; actives 56% (n = 5,600); shares compounds with T cruzi growth-1; NIH/3T3 viability, CellTiter-Glo ATP luminescence, 90 h; AID 651744;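 active = mean loss of cell viability signal at or above a set limit, and enough replicates individually reaching it; inconclusive = meets only the mean limit or only the replicate share; inactive = meets neither condition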;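 note: 0% = median of neutral control wells and 100% = median of positive control wells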
# Starred values were filed as active, the others as inactive; u = inconclusive; x = not tested or not shown; + = active, no number. This is one part of a sample in which hits are shown more often than they occur.
SMILES,T cruzi growth-1,KDM4C inh,IDH1 R132H inh,T cruzi growth-2,T cruzi growth-3,NIH3T3 tox,NIH3T3 tox 2
C[C@H](CO)N1C[C@H](C)[C@H](CN(C)C(=O)Nc2ccccc2)OCCCC[C@H](C)Oc2ccc(NC(=O)Nc3ccc(F)cc3)cc2C1=O,82.7,0.4,1.2,x,x,x,x
O=C(CCCCCC(=O)Nc1ccccc1O)N/N=C/c1cc(F)ccc1O,x,x,-0.4,x,x,x,x
COc1ccc(C2C(C(=O)Nc3ccccc3)=C(C)Nc3ncnn32)cc1O (centres undefined),x,x,0.4,x,x,x,x
C[C@@H]1CN([C@H](C)CO)C(=O)c2cccc(NC(=O)c3nc4ccccc4s3)c2O[C@@H]1CN(C)Cc1ccccc1,u,0.6,4.2,100.2*,50.1,0.6,25.8
CC(C)NC(=O)N1CCCCN2[C@H](CO)[C@@H](c3ccc(C#Cc4ccccc4)cc3)[C@@H]2C1,101.0*,-1.4,x,107.4*,91.2,30.0,104.8*
CS(=O)(=O)N(CC(=O)Nc1c(F)cccc1F)c1cc(Cl)c(Cl)cc1Cl,x,x,-0.2,x,x,x,x
CC(=O)c1c(C)oc2ccc(N(C(=O)c3ccc(C)cc3)S(=O)(=O)c3cccc4cccnc34)cc12,x,x,-0.3,x,x,x,x
CCOc1cccc2c(C)nc(Nc3nc4c(c(=O)[nH]3)CCCC4)nc12,x,x,2.1,x,x,x,x
C[C@H](CO)N1C[C@H](C)[C@H](CN(C)C(=O)c2ccc(N3CCN(C)CC3)cc2)OCc2cn(nn2)CCCC1=O,u,1.9,0.2,-57.2,-15.0,-15.7,-12.0
COc1ccc(S(=O)(=O)N(C)C[C@@H]2Oc3ccc(NS(=O)(=O)c4ccc(F)cc4)cc3CC(=O)N([C@@H](C)CO)C[C@@H]2C)cc1,3.7,0.9,-0.7,x,x,x,x
COc1ccccc1CN1[C@@H]2Cn3c(ccc(C4=CCCCC4)c3=O)[C@H]1[C@@H](C(=O)N(C)C)[C@@H]2CO,2.2,1.9,x,x,x,x,x
COc1ccc(S(=O)(=O)Nc2ccc3c(c2)C(=O)N([C@@H](C)CO)C[C@H](C)[C@H](CN(C)C)OCCCC[C@H](C)O3)cc1,50.7,0.1,2.3,x,x,x,x
CN(C)c1nc(OCC(=O)Nc2ccc(Cl)cc2)nc(N(C)C)n1,x,x,1.3,x,x,x,x
Cc1ccc(S(=O)(=O)Nc2ccc3c(c2)C(=O)N([C@H](C)CO)C[C@H](C)[C@@H](CN(C)S(=O)(=O)c2ccc(F)cc2)OCCCC[C@H](C)O3)cc1,x,4.3,x,x,x,x,x
C[C@@H]1CN([C@H](C)CO)C(=O)Cc2cc(NC(=O)Nc3cccc4ccccc34)ccc2O[C@@H]1CN(C)Cc1ccc(-c2ccccc2)cc1,97.9*,-3.1,2.0,111.8*,62.2,18.8,u
CCOc1ccc(NC(=O)Cn2cnc3sc(C(N)=O)c(C)c3c2=O)cc1,x,x,0.2,x,x,x,x
Cc1c(C(=O)C2C(=O)C(=O)N(CCN3CCOCC3)C2c2ccccn2)cnn1-c1ccccc1 (centres undefined),x,x,-0.1,x,x,x,x
C[C@@H]1CCCCO[C@H](CN(C)C(=O)Nc2ccc(C(F)(F)F)cc2)[C@H](C)CN([C@H](C)CO)C(=O)c2cc(NC(=O)c3ccncc3)ccc2O1,103.4*,-0.6,x,113.5*,50.3,-6.9,42.0*
CC=Cc1ccc2n(c1=O)C[C@@H]1[C@@H](CO)[C@H](C(=O)NCCCN(C)C)[C@H]2N1C(=O)c1ccccc1F (mixture of isomers),+,0.2,x,57.1,-62.1,-2.6,7.8
NC(=O)CSc1nc(N)c(-c2ccccc2)c(=O)[nH]1,x,x,0.2,x,x,x,x
CCCC#Cc1ccc([C@H]2[C@@H](C#N)N(C(=O)C3CC3)[C@@H]2CO)cc1,u,-1.2,x,102.7*,86.4,-28.8,15.4
C/C=C/c1ccc([C@H]2[C@@H](CO)N3CCCCN(C(=O)C4CCCC4)C[C@@H]23)cc1,106.7*,1.5,x,107.8*,86.4,1.4,5.2
COc1ccccc1NC(=O)CSc1nnc(-c2ccccc2Cl)n1-c1ccccc1,x,x,0.0,x,x,x,x
C[C@@H]1CN([C@H](C)CO)C(=O)c2cc(NC(=O)Nc3ccc(C(F)(F)F)cc3)ccc2O[C@@H](C)CCCCO[C@H]1CN(C)Cc1ccc(C(F)(F)F)cc1,83.8,-1.6,1.5,x,x,x,x
CCS(=O)(=O)N1CCCCN2[C@@H](CO)[C@@H](c3ccc(-c4ccccc4C)cc3)[C@@H]2C1,u,-1.9,x,97.1*,-2.5,u,79.0*
SMILES,T cruzi growth-1,KDM4C inh,IDH1 R132H inh,T cruzi growth-2,T cruzi growth-3,NIH3T3 tox,NIH3T3 tox 2
C/C=C/c1ccc([C@H]2[C@@H](CO)N3CCCCN(S(=O)(=O)c4cccc(C)c4)C[C@H]23)cc1,102.4*,-0.2,x,101.0*,89.9,17.8,104.1*
COc1ccc2c3c(n(C)c2c1)[C@@H](CO)N(Cc1nccs1)CC31CN(C)C1,x,0.5,x,x,x,x,x
CCC(=O)N1CCCCN2[C@@H](CO)[C@@H](c3ccc(-c4ccc(F)cc4)cc3)[C@@H]2C1,106.9*,-0.4,x,78.8,68.9,16.0,69.6*
O=C(C[C@H]1C=C[C@H](NS(=O)(=O)c2ccc(F)cc2)[C@H](CO)O1)N1CCC(Cc2ccccc2)CC1,u,1.2,-0.2,106.9*,-15.1,-18.1,15.7
COC(=O)c1ccccc1NC(=O)CSc1nnnn1-c1ccccc1OC,x,x,-0.7,x,x,x,x
COC(=O)c1c(-c2ccc(OC)c(OC)c2)csc1NC(=O)COc1ccccc1,x,x,0.1,x,x,x,x
